assay: Toxicity liver stage against HepG2, at 10uM; format: cell-based; parameters: test concentration 10 uM, cell line HepG2-A16-CD81EGFP; conditions: human, HepG2-A16-CD81EGFP cells; read-out: INHIBITION
Outline: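 Uninfected HepG2-A16-CD81EGFP cells, 3 × 10^3 per well, 1536-well, plated on prespotted compound at 10 μM final, parasite-free screening media added to match infected plates; puromycin 10 μM positive, DMSO 0.5% negative; run in parallel with 48 h PbLuc assay at 37 °C, 5% CO2; viability by CellTiter-Glo luminescence, normalized to controls.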

SMILES	cytotoxicity at 10 µM
O=c1c2ccccc2nc2n1C(CSc1ccc(Cl)cc1)CN2 (configuration not stated)	9.38%
Cc1cccc(CNC(=O)C2CCC(=O)N(Cc3ccccc3F)C2)n1 (configuration not stated)	-3.75%
COc1ccc2c(c1)nc1n2[C@@H](CNC(=O)c2cccnc2)COC1	-3.74%
Cc1ccccc1NC(=O)Nc1c[nH]c(=O)[nH]c1=O	3.54%
CCN1CCC(=O)N(C)Cc2cc(F)ccc21	9.78%
NCCC(Cc1ccccc1)c1ccco1 (configuration not stated)	0.45%
COc1ccc2nnc(CCC(=O)Nc3nc4c(s3)CCCCC4)n2n1	4.98%
COc1ncccc1C(=O)N1CC(c2nc(-c3ccco3)no2)C1	4.91%
COC(=O)N1CCc2ccccc2C1C(=O)NCc1ccncc1 (configuration not stated)	-4.83%
CN(C)CC1CSCCCN1C(=O)c1ccc(-n2cccc2)cc1 (configuration not stated)	10%
COC(C)(CNS(=O)(=O)c1cn(C)cn1)c1ccccc1F (configuration not stated)	-8.39%
COc1ccc(CC(=O)N2CCC3(CC2)CCN(CC(C)C)C3=O)cc1	1.11%
N#Cc1cnc2ccccc2c1N1CCC(C(=O)O)CC1	4.28%
CCN(CC)CCCNC(=O)c1nn(CC)cc1Cl	10.8%
CC(=O)NCCCn1ncc2c(C)cccc21	9.68%
CCC(=O)N1CCC(c2nc(N3CCOCC3)ncc2S(C)(=O)=O)CC1	3.65%
Cc1cccc(Nc2ccc(C3CCN(Cc4ncc[nH]4)CC3)nc2)n1	-2.83%
Cc1c(CN2CCCC(n3c(=O)oc4ccccc43)C2)cnn1C (configuration not stated)	6.62%
Nc1cccc(C2CN(C(=O)CN3CCOCC3)CCO2)n1 (configuration not stated)	-8.83%
O=C(NCCCN1CCOCC1)Nc1cnc2cc(Cl)ccc2c1O	1.29%
O=C(c1cnco1)N1C[C@@H]2CC[C@H](Oc3ccccc3F)[C@@H]2C1	5.22%
COCCN1C(=O)CO[C@H]2CN(Cc3c[nH]nc3-c3ccccc3)C[C@@H]21	-4.04%

SMILES	cytotoxicity at 10 µM
Cc1noc(C)c1CN(C)C(=O)C1CCCCN1S(C)(=O)=O (configuration not stated)	5.04%
O=C(CC1OCCc2ccccc21)NCC1(O)CCCCC1 (configuration not stated)	1.07%
CCOC(=O)NC1CCCN(c2cncc(Br)c2)C1 (configuration not stated)	-46.4%
Cc1cc(Cn2cc(C#N)c(=O)c3ccccc32)no1	5.76%
CC(=O)NCCCSC1CCN(c2ccccc2Cl)C1=O (configuration not stated)	-9.04%
CC(C)Cc1nnc(NC(=O)NC(CCO)c2cccs2)s1 (configuration not stated)	0.191%
COC(=O)N1CCC(NC2CCSCC2)C1 (configuration not stated)	-8.23%
Cc1cc(Br)ccc1C(=O)N(C)CCNS(C)(=O)=O	-54.1%
Cc1cccc(N(CC(=O)N2CCCCC2)Cc2ccno2)c1	3.1%
COc1ccc(S(=O)(=O)NC(=O)c2ccccc2F)cc1OC	-2.72%
Cn1cc(C(=O)N[C@@H]2CN(Cc3ccoc3)[C@@H]3CCCO[C@@H]32)cn1	-104%
CC(C)CNC(=O)[C@H]1CCS(=O)(=O)[C@@H]2CN(c3ncccn3)C[C@H]12	-110%
Cc1cnc(N2CCC3(C2)CN(S(=O)(=O)C2CC2)C3)nc1	-106%
CS(=O)(=O)N[C@@H]1CCO[C@]2(CCN(C(=O)c3cscn3)C2)C1	-67.2%
CCS(=O)(=O)N1CC[C@H]2O[C@@H](c3nnc(C)o3)CC[C@H]21	-63.7%
Cc1ccc(N2C[C@H](C(=O)N3CCOCC3)[C@@H]3CCO[C@@H]3C2)nn1	-66.8%
CN(C)CC(=O)N1Cc2ncn(C)c2C(COCC2CCOCC2)C1 (configuration not stated)	-71%
O=C(CC1CC1)N1CCC2(CC1)CN(c1ncc(F)cn1)CCO2	-72.8%
CC(C)N(C)[C@@H]1CCN(C(=O)c2ccc[nH]2)[C@H]1Cc1cnn(C)c1	-72%
O=C(c1cscn1)N1CCC2(CCN(Cc3nccs3)CC2)CC1	-71%
Cn1ncc2c1C(COCC1CC1)CN(Cc1ccoc1)C2 (configuration not stated)	-1.21%
O=C(C1CCOCC1)N1CC[C@H]2C[C@@H](c3ccncn3)O[C@@H]2C1	-0.748%

SMILES	cytotoxicity at 10 µM
O=C(c1ccncc1)N1CCC2(CC1)CC(Oc1cccnc1)CO2 (configuration not stated)	-3.66%
COc1cc(CN(Cc2ccccn2)CC(C)C)cc2c1OCO2	-16%
O=C(Cc1ccsc1)N1CCN(CCOc2ccccc2)CC1	-4.6%
CC/C(C)=C/CCN1CCN(C)C2(CCNC(=O)CC2)C1 (configuration not stated)	-48.2%
CCN(Cc1nccn1C)C(=O)c1ccc(NCC(C)C)nc1	-2.2%
O=C(NCc1cc2n(n1)CCCN(Cc1ccc(Cl)s1)C2)C1CCC1	5.46%
NC(=O)N1CCCC(C(=O)N2CCN(c3nsc4ccccc34)CC2)C1 (configuration not stated)	7.86%
CC1(C)CNC(=O)c2nc(-c3n[nH]c(=O)[nH]3)[nH]c2C1	-4.07%
C[C@@H]1CN(C(=O)c2c[nH]c(=O)c(Cl)c2)CC[C@@]1(O)C1CCOCC1	1.09%
CCc1ncc(C(=O)NCC2CCN(Cc3ccncc3)CC2)cn1	8.12%
Cc1c(CN2CC[C@@H](N3CCC(O)CC3)[C@H](O)C2)[nH]c2ccc(Cl)cc12	-3.96%
CN1CCC2(CCC1=O)CCN(C(=O)Cc1ccc(O)c(F)c1)CC2	-8.99%
COc1cccc([C@H]2CN(CCCS(=O)(=O)N(C)C)C[C@@H]2N)c1	-1.18%
Cc1nccn1-c1ccc(NC(=O)C2CCCN2Cc2c[nH]cn2)cc1 (configuration not stated)	-15.2%
Cc1nn2c(N3CCS(=O)(=O)CC3)cc(-c3ccccc3)nc2c1C	-6.43%
O=C(NCCc1cccnc1)c1ccc2nccn2c1	-38.6%
CC(C)CN1CCCn2nc(CNC(=O)Cc3cccc(O)c3)cc2C1	4.69%
O=C(NCC(F)F)c1ccc(S(=O)(=O)NCCc2cn[nH]c2)cc1	5.5%
COc1ccnc(CN2CCC=C(C(C)NC(C)=O)C2)c1OC (configuration not stated)	-8.81%
Cc1cnccc1N1CCCN(C(=O)CCCc2cn[nH]c2)CC1	-30.3%
CC(C)c1nccn1C1CCCN(C(=O)c2ccc3nncn3c2)C1 (configuration not stated)	-5.53%
COC(=O)c1cccn1C1CCN(C(=O)c2c(C)noc2C)CC1	-11.4%

SMILES	cytotoxicity at 10 µM
COC(CNC(=O)NCc1c(C)cc(C)[nH]c1=O)c1ccccc1 (configuration not stated)	-6.12%
CCOc1ccnc(N2CCN(C(=O)c3ccc(C#N)cc3)CC2)n1	-10.6%
CSc1nccn1-c1ccc(C(=O)NCC2CC2)cc1	-3.67%
CC(C)CCc1nc(CN2CCOC(Cn3cncn3)C2)cs1 (configuration not stated)	-6.06%
CNS(=O)(=O)c1ccc(C(=O)N2CCCC2c2ccncc2)o1 (configuration not stated)	-6.23%
C=C(Cl)CN(C)C1CCN(CCc2ccccn2)CC1	-2.93%
Cc1ccc(-c2cc(CNC(=O)N3CCCN(C)CC3)on2)cc1	-5.19%
CC1CN(CC(=O)NCc2cccs2)CCN1c1nccs1 (configuration not stated)	-12.8%
Cc1cccc(C2(C(=O)NC(C)Cn3ccnc3)CC2)c1 (configuration not stated)	0.742%
COc1c(C2CCCN2C(=O)c2c(C)noc2C(C)C)c(C)nn1C (configuration not stated)	8.88%
Cc1cnn(CC(=O)N2CCCN(c3nc(C)cs3)CC2)c1	-4.71%
COc1c(CNCc2ccc(OCC(N)=O)cc2)c(C)nn1C	-3.81%
CCn1cnnc1CNC(=O)N(C)Cc1cccc(OC(F)F)c1	-3.73%
COc1ccc(CNC(=O)NCCc2csc(C)n2)cn1	-7.05%
Cc1nc(C)n(CC2CN(Cc3cccc4c3OCCO4)CCO2)n1 (configuration not stated)	-1.99%
CCc1ncc2c(n1)CN(Cc1nc(-c3ccsc3)no1)CC2	-4.99%
CCC(=O)N(C)CC(=O)Nc1ccc(Br)cn1	7.48%
Cc1ccc(CC(=O)NCCCNS(C)(=O)=O)cc1	3.1%
N#Cc1ccccc1CN1CCCCC1Cn1cncn1 (configuration not stated)	-4.13%
Cc1ccc(CN2C(=O)CCC23CCC(NC2CCOC2)CC3)cc1 (configuration not stated)	-3.04%
O=C(c1ccco1)N1C[C@@H]2[C@@H](C1)OCC(=O)N2Cc1cccnc1	3.04%
O=C1CCC2(CCN(c3ncc(F)cn3)CC2)N1Cc1ccncc1	5.02%

SMILES	cytotoxicity at 10 µM
Cc1noc([C@H]2C[C@H]3OCC[C@H]3N(Cc3ccc(F)cc3)C2)n1	-76.4%
COCC1c2c(cnn2C)CCN1Cc1ccco1 (configuration not stated)	2.32%
O=C(N[C@@H]1CN[C@H]2CCCO[C@H]21)c1cccnc1	5.25%
CCOCC1CN(C(=O)c2ccncn2)Cc2cnn(CC)c21 (configuration not stated)	-68.3%
O=C(N[C@@H]1CN(c2ncccn2)C[C@@H]2CCCO[C@@H]21)c1ccncc1	2.29%
COCC1CN(CC2CC2)Cc2nccn2C1 (configuration not stated)	-76%
Cc1cccc(CN2C[C@@H]3COC[C@]3(CNC(=O)C3CC3)C2)c1	-107%
COC[C@]12COC[C@H]1CN(Cc1cc(OC)cc(OC)c1)C2	-6.33%
Cc1cccc(CN2C[C@H](OCc3ccccn3)[C@H]3COC[C@H]32)n1	-92.6%
Cn1cc(C(=O)N2CC[C@@H]3[C@@H]2CCN3Cc2ccncc2)cn1	-75.3%
c1cc(COC[C@]23COC[C@H]2CN(Cc2ccsc2)C3)ccn1	-90.9%
Cc1ccc(N2CCCc3sc(C(=O)NCCC#N)nc32)nn1	11.6%
COCC(=O)N1C[C@@H](OCc2ccncc2)[C@@H]2OCCC[C@@H]21	-0.182%
Cc1cccc(CN2CCc3nnc(CN4CCCC4=O)n3CC2)n1	5.31%
CN1CCS(=O)(=O)[C@@H]2CCN(C(=O)CC(C)(C)C)CC[C@@H]21	1.2%
O=C(c1ccncc1)N1CCCn2c(CN3CCCC3)nnc2C1	-76.9%
CN1C[C@H](NC(=O)c2cscn2)[C@@H]2OCCC[C@@H]21	-112%
CCCSCC(=O)N1C[C@H]2CC[C@@H](C1)N(Cc1ccccn1)C2=O	3.32%
O=C1Nc2ccccc2CN(CC=Cc2ccccc2)C12CCNC2 (configuration not stated)	2.96%

Reference: ChEMBL document CHEMBL4513216, “Probing the Open Global Health Chemical Diversity Library for Multistage-Active Starting Points for Next-Generation Antimalarials” (ACS Infect Dis, 2020)
